Source: article PMC4094378 (European journal of medicinal chemistry, 2014)
pIC50: −log10 of the molar value. Entries after “also recorded” stand apart in the source; their conditions may differ. Values belong to the molecule of their own block, whether it stands above or below them.

Legend:
LoVo cells = test: Cell growth inhibitory activity; format: cell-based, human; conditions: additional meta-methoxy
Summary of the method: (§1)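 Jurkat, CEM and SEM cells were grown in RPMI-1640, and HeLa, MCF-7, HT-29 and LoVo in DMEM, each with 10% FBS and penicillin/streptomycin. Wells got 8 × 10^3 cells and were preincubated 18 h at 37 °C in 5% CO2. Test compound from a 10 mM DMSO stock was diluted in medium (final DMSO ≤0.25%) and applied for 72 h. Read-out was MTT. IC50 is the concentration giving 50% inhibition of proliferation, from dose–response curves of ≥3 independent experiments, mean ± SE.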

Jurkat cells = test: Cell growth inhibitory activity; format: cell-based, human; conditions: additional meta-methoxy
Summary of the method: as §1

Bovine brain tubulin = test: In vitro inhibition of tubulin polymerization; format: biochemical; conditions: 10 μM purified tubulin, glutamate buffer, 30 °C
Summary of the method: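 Tubulin was purified from bovine brain. Varying test-compound concentrations were preincubated with the tubulin at 30 °C, then cooled to 0 °C. GTP was added, the mixtures were moved to 0 °C cuvettes in a recording spectrophotometer and warmed to 30 °C, and assembly was followed turbidimetrically.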

[1] = tested on: murine leukemia L1210 cells; conditions: read-out: IC50 L1210; ref [21]; cited from earlier work
[2] = tested on: panel of seven human cancer cell lines; test: Antiproliferative activity across the panel of seven cancer cell lines; format: cell-based; conditions: for pIC50: Homo sapiens, read-out: IC50 range over the panel of cancer cell lines
Summary of the method: as §1

U-937 (lymphoma) cells = conditions: read-out: IC50 U-937; ref [18],[19]; cited from earlier work
[3] = tested on: HeLa (cervical) cancer cells; conditions: read-out: IC50 HeLa (literature); ref [18],[19]; cited from earlier work
[4] = tested on: microtubule network in HeLa cells; test: Immunofluorescence analysis of microtubule network; format: cell-based, human; conditions: 2.5 or 5.0 μM, 24 h, anti-β-tubulin staining
Summary of the method: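 Untreated HeLa cells served as the control. After 24 h exposure, cells were fixed in cold 4% formaldehyde for 15 min. Staining used mouse monoclonal anti-β-tubulin (1:1000), then an Alexa-conjugated secondary antibody (1:2000), with DAPI (1:10,000) counterstain for nuclei. Cells were imaged by confocal microscopy at 20×.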

HeLa cells [5] = test: Mitochondrial membrane potential; format: cell-based, human; conditions: JC-1, time course
HeLa cells [6] = test: Cell viability; format: cell-based, human; conditions: 2.5 μM, 48 h; BHA 10 μM, TOC 100 μM, NAC 100 μM, GSH 1 mM, DTT 1 mM
[7] = tested on: PBMC not stimulated with PHA; test: Cytotoxicity in resting PBMC; format: cell-based, human; conditions: resting PBMC vs lymphoblastic cell lines
Summary of the method: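 PBMC from healthy donors were isolated on a Lymphoprep gradient, washed, and held overnight at 1.0 × 10^6 cells/mL in RPMI-1640 with 10% FBS. Non-adherent cells were resuspended at 5 × 10^5 cells/mL without PHA, given a range of test-compound concentrations for 72 h, and read by MTT. Values are mean ± SEM of three separate experiments.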

HeLa cells [8] = test: Flow cytometric analysis of cell cycle distribution; format: cell-based, human; conditions: 24 h; for effect on cell cycle progression: PI, concentration-dependent, reduction in S phase cells
Summary of the method: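 HeLa cells in exponential growth (2.5 × 10^5) were treated with a range of test-compound concentrations. Cells were collected, fixed in ice-cold 70% ethanol, and lysed in buffer containing RNase A and 0.1% Triton X-100. They were stained with propidium iodide for flow-cytometric DNA content, and the DNA histograms were analysed to give the percentage of cells in each phase.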

HeLa cells [9] = test: ROS production by flow cytometry; format: cell-based, human
γH2A.X in HeLa cells = test: Western blot of γH2A.X; format: cell-based, human; conditions: 24 or 48 h treatment
Summary of the method: (§2)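 HeLa cultures were sampled at the indicated times and concentrations, washed twice in 0 °C PBS and lysed 30 min at 0 °C. Lysates were clarified at 15 000 × g (4 °C, 10 min) and protein was measured by BCA. Aliquots of 20 µg were run on 7.5–15% gradient SDS-PAGE and blotted to PVDF. Membranes were blocked at 4 °C, probed 2 h at room temperature with primary antibody, then 60 min with peroxidase-labelled secondary, and developed by ECL. Membranes were reprobed for β-actin as the loading control.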

[10] = tested on: Bcl-2, Bax, Bak, Mcl-1 and Bid in HeLa cells; test: Western blot of Bcl-2 family proteins; format: cell-based, human; conditions: for Mcl-1 expression: 2.5 μM, especially at 48 h; for Bid expression: evident after 24 h at the lowest concentration used
Summary of the method: as §2

HeLa cells [11] = test: Intracellular GSH content; format: cell-based, human; conditions: 24 h, concentration-dependent; counteracted by NAC 100 μM
HeLa cells [12] = test: Annexin-V/PI apoptosis assay; format: cell-based, human; conditions: 24 h, further increased after 48 h
HeLa cells [13] = test: Cell viability with or without pan-caspase inhibitor z-VAD.fmk; format: cell-based, human; conditions: compound 2.5 μM, z-VAD.fmk 100 μM, 48 h
Summary of the method: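 HeLa cells were exposed for 48 h to test compound with or without the pan-caspase inhibitor, and viability was recorded as a percentage. Data are means ± SEM of three independent experiments. Significance against compound-alone treatment was tested by Student's t-test. Final DMSO was ≤0.25%.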

Compound: C=C(Br)C(=O)Nc1cccc(/C=C/C(=O)Nc2ccc(OC)c(OC)c2)c1 [4m, 2-Bromo-N-(3-{(1E)-3-oxo-3-[(3,4-dimethoxyphenyl)amino]prop-1-en-1-yl}phenyl)-acrylamide]
fold increase in activity vs 4i, LoVo (LoVo cells): 3 fold | fold increase in activity vs 4i, Jurkat (Jurkat cells): 2 fold | Concentration up to which tubulin assembly was not inhibited (Bovine brain tubulin): > 20 µM

Compound: C=C(Br)C(=O)O [α-bromoacrylic acid]
pIC50 [1]: < 3.92

pIC50 [2]: 4.20 to 5.55
Compound: COc1cc(NC(=O)/C=C/c2cccc(N)c2)cc(OC)c1OC [7o, (E)-3-(3-aminophenyl)-N-(3,4,5-trimethoxyphenyl)acryl-amide]
fold less active than 4o ([2]; across seven cell lines): 30–700 fold

pIC50 [2]: 4.66 to 5.66
Compound: COc1cc(NC(=O)/C=C/c2cccc(OCc3ccccc3)c2)cc(OC)c1OC [1b, reference compound]
pIC50 (U-937 (lymphoma) cells): 5.74 | fold more potent than 1a ([2]; across seven cell lines): 1.5- to 12 fold

Compound: C=C(Br)C(=O)Nc1cccc(/C=C/C(=O)Nc2ccc(OC)cc2)c1 [4i, 2-Bromo-N-(3-{(1E)-3-oxo-3-[(4-methoxyphenyl)amino]prop-1-en-1-yl}phenyl)-acrylamide]
fold increase in antiproliferative activity relative to 4a ([2]; para-methoxy): 7–15 fold | Concentration up to which tubulin assembly was not inhibited (Bovine brain tubulin): > 20 µM

pIC50 [2]: 5.19 to 6.17
Compound: C=C(Br)C(=O)Nc1cccc(/C=C/C(=O)Nc2cccc3ccccc23)c1 [4b, 2-Bromo-N-(3-{(1E)-3-oxo-3-[(naphthalen-1-yl)amino]prop-1-en-1-yl}phenyl)-acrylamide]

Compound: COc1cccc(/C=C/C(=O)Nc2cc(OC)c(OC)c(OC)c2)c1 [1a]
pIC50 (U-937 (lymphoma) cells): 5.52 | pIC50 [3]: 4.95

Compound: C=C(Br)C(=O)Nc1cccc(/C=C/C(=O)Nc2ccc(C)cc2)c1 [4g, 2-Bromo-N-(3-{(1E)-3-oxo-3-[(p-tolyl)amino]prop-1-en-1-yl}phenyl)-acrylamide]
fold increase in potency vs 4f ([2]; chlorine replaced by methyl): 2–10 fold

Compound: C=C(Br)C(=O)Nc1ccc(/C=C/C(=O)Nc2cc(OC)c(OC)c(OC)c2)cc1 [4r]
effect on microtubule network [4]: not substantially modified | mitochondrial depolarization, onset time (HeLa cells [5]): ≥ 12 h | cell viability in the presence of antioxidants (HeLa cells [6]): only the thiol-containing scavengers (NAC, GSH and DTT) significantly increased cell viability | fold lower toxicity in resting PBMC respect to Jurkat and CEM [7]: 10–100 fold | concentration at which rise in G2/M cells occurs (as low as) (HeLa cells [8]): 2 µM | effect on cell cycle progression (HeLa cells [8]): significant G2/M arrest | Concentration up to which tubulin assembly was not inhibited (Bovine brain tubulin): > 20 µM | ROS production, H2DCFDA-positive cells (HeLa cells [9]; 1–6 h, concentration-dependent): early but modest increase | ROS production, HE fluorescence (superoxide anion) (HeLa cells [9]; data not shown): did not detect any increase | γH2A.X expression (γH2A.X in HeLa cells): induced γH2A.X expression | Bak and Bax expression [10]: remained practically unchanged | Mcl-1 expression [10]: decreased | Bcl-2 expression ([10]; 24 and 48 h): decreased | Bid expression [10]: nearly complete disappearance | intracellular GSH content (CMFDA fluorescence) (HeLa cells [11]): substantially reduced CMFDA fluorescence | annexin-V positive cells (HeLa cells [12]): accumulation of annexin-V positive cells | cell viability with z-VAD.fmk (HeLa cells [13]): significantly increased cell viability

Compound: C=C(Br)C(=O)Nc1cccc(/C=C/C(=O)Nc2ccc(Cl)cc2)c1 [4f, 2-Bromo-N-(3-{(1E)-3-oxo-3-[(4-chlorophenyl)amino]prop-1-en-1-yl}phenyl)-acrylamide]
fold increase of antiproliferative activity, fluorine to chlorine ([2]; vs 4c): 2–30 fold

pIC50 [2]: 4.56 to 6.72
Compound: C=C(Br)C(=O)Nc1cccc(/C=C/C(=O)Nc2ccccc2)c1 [4a, N-{3-[(1E)-3-anilino-3-oxoprop-1-en-1-yl]phenyl}-2-bromoacrylamide]

Compound: C=C(Br)C(=O)Nc1cccc(/C=C/C(=O)Nc2ccc(F)c(F)c2)c1 [4e, 2-Bromo-N-(3-{(1E)-3-oxo-3-[(3,4-difluorophenyl)amino]prop-1-en-1-yl}phenyl)-acrylamide]
fold increase of antiproliferative activity relative to 4c ([2]; additional meta-fluorine, all cancer cell lines): 4–1300 fold | Concentration up to which tubulin assembly was not inhibited (Bovine brain tubulin): > 20 µM

pIC50 [2]: 5.64 to 7.74
Compound: C=C(Br)C(=O)Nc1cccc(/C=C/C(=O)Nc2cc(OC)c(OC)c(OC)c2)c1 [4o, 2-Bromo-N-(3-{(1E)-3-oxo-3-[(3,4,5-trimethoxyphenyl)amino]prop-1-en-1-yl}phenyl)-acrylamide]
Concentration up to which tubulin assembly was not inhibited (Bovine brain tubulin): > 20 µM

Compound: C=C(Br)C(=O)Nc1cccc(/C=C/C(=O)Nc2cccc(F)c2)c1 [4d, 2-Bromo-N-(3-{(1E)-3-oxo-3-[(3-fluorophenyl)amino]prop-1-en-1-yl}phenyl)-acrylamide]
fold enhancement of antiproliferative activity vs 4c ([2]; fluorine moved para to meta, six of seven cell lines, exception CEM): 4–15 fold

Compound: C=C(Br)C(=O)Nc1cccc(/C=C/C(=O)Nc2ccc(N3CCOCC3)cc2)c1 [4p, 2-Bromo-N-(3-{(1E)-3-oxo-3-[(4-morpholinophenyl)amino]prop-1-en-1-yl}phenyl)-acrylamide]
effect on microtubule network [4]: not substantially modified | fold enhancement of antiproliferative activity relative to 4a ([2]; morpholin-4-yl, six of seven cell lines, exception CEM): 8–100 fold | cell viability in the presence of antioxidants (HeLa cells [6]): only the thiol-containing scavengers (NAC, GSH and DTT) significantly increased cell viability | fold lower toxicity in resting PBMC respect to Jurkat and CEM [7]: 10–100 fold | effect on cell cycle progression (HeLa cells [8]): significant G2/M arrest | Concentration up to which tubulin assembly was not inhibited (Bovine brain tubulin): > 20 µM | γH2A.X expression (γH2A.X in HeLa cells): induced this effect only after 48 h | Bak and Bax expression [10]: remained practically unchanged | Mcl-1 expression [10]: decreased | Bid expression [10]: nearly complete disappearance | intracellular GSH content (CMFDA fluorescence) (HeLa cells [11]): remarkable decrease; also recorded: substantially reduced CMFDA fluorescence | annexin-V positive cells (HeLa cells [12]): accumulation of annexin-V positive cells | cell viability with z-VAD.fmk (HeLa cells [13]): significantly increased cell viability

Compound: C=C(Br)C(=O)Nc1cccc(/C=C/C(=O)NCc2ccc(C)cc2)c1 [4h, 2-Bromo-N-(3-{(1E)-3-[(4-methylbenzyl)amino]-3-oxoprop-1-en-1-yl}phenyl)acrylamide]
fold reduced activity compared with 4g ([2]; cell lines other than HeLa, LoVo and MCF-7): 2 to 7 fold
